Test results from ChEMBL document CHEMBL1134344, “Crystal structure of human cyclin-dependent kinase 2 in complex with the adenine-derived inhibitor H717” (J Med Chem, 2001).

What was measured:
[1] = target: Cyclin-dependent kinase 1/cyclin B (Homo sapiens, UniProt P06493); experiment: Inhibition of human cyclic dependent kinase 1 (CDK1)/cyclin B; assay type: protein-complex assay
A549 = experiment: Inhibition of A549 human lung tumor cell proliferation; assay type: functional, cell-based
Outline: (§1)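 Tumor cells harvested with trypsin-EDTA, trypan-blue-excluding cells counted, plated and left overnight at 37 °C; drug diluted in culture medium and added for 72 h (three days). Medium then removed, plates frozen at -80 °C ≥30 min, thawed, and CyQUANT-GR in lysis buffer added for 3-5 min at room temperature.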

[2] = target: Cyclin-dependent kinase 2/cyclin E (Homo sapiens, UniProt P24941); experiment: Inhibition of cyclic dependent kinase 2 (CDK2)/cyclin E; assay type: protein-complex assay
DMS-114 = experiment: Inhibition of DMS114 human lung tumor cell proliferation; assay type: functional, cell-based; outline: as §1
[3] = target: Cyclin-dependent kinase 4/cyclin D1 (Homo sapiens, UniProt P11802); experiment: Inhibition of cyclic dependent kinase 4 (CDK4)/cyclin D1; assay type: protein-complex assay
Chain of Cyclin-dependent kinase 4/cyclin D1 (P11802 whole entry): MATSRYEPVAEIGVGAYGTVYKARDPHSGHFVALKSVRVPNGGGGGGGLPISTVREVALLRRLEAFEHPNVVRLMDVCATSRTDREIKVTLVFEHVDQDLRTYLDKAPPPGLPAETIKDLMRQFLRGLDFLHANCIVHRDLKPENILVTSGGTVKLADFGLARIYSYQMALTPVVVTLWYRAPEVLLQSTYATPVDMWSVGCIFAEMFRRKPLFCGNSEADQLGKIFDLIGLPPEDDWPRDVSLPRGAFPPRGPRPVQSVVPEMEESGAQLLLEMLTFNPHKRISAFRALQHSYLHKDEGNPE
Chain of Cyclin-dependent kinase 4/cyclin D1 (P24385 whole entry, further chain): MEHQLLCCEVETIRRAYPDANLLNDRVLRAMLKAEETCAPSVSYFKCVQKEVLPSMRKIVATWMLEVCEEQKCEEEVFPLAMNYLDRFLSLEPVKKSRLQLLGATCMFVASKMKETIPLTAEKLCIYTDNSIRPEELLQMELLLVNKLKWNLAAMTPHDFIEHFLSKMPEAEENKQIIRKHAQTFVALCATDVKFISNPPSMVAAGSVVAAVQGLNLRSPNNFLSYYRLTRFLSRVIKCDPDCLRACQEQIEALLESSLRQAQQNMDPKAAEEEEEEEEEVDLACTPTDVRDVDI
Outline: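 Human CDK4 and cyclin D1 coexpressed in Sf9 cells (baculovirus, MOI 0.1 each, 72 h); 0.1 ng enzyme from clarified lysate. Substrate GST-Rb (0.5 µg) on glutathione-Sepharose beads. ATP 10 µM plus [γ33P]ATP; 30 min at 30 °C. Filtration, TNEN washes, scintillation counting; IC50 from increasing drug concentrations.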

DU-145 = experiment: Inhibition of DU-145 human prostate tumor cell proliferation; assay type: functional, cell-based; outline: as §1
HCT-15 = experiment: Inhibition of HCT-15 human colon tumor cell proliferation; assay type: functional, cell-based; outline: as §1
HT-29 = experiment: Inhibition of HT-29 human colon tumor cell proliferation; assay type: functional, cell-based; outline: as §1
MDA-MB-231 = experiment: Inhibition of MDA-MB-231 human breast tumor cell proliferation; assay type: functional, cell-based; outline: as §1
MCF7 = experiment: Inhibition of MCF-7 human breast tumor cell proliferation; assay type: functional, cell-based; outline: as §1
PC-3 = experiment: Inhibition of PC-3 human prostate tumor cell proliferation; assay type: functional, cell-based; outline: as §1

IC50 [1] [nM] | IC50 (A549) [nM] | IC50 [2] [nM] | IC50 [3] [nM] | IC50 (DU-145) [nM] | IC50 (HCT-15) [nM] | IC50 (HT-29) [nM] | IC50 (MDA-MB-231) [nM] | IC50 (MCF7) [nM] | IC50 (PC-3) [nM] | Structure (SMILES) | IC50 (DMS-114) [nM]
52 |  |  |  |  |  |  |  |  |  | N[C@H]1CC[C@H](Nc2nc(NCc3ccccc3)c3ncn(C4CCCC4)c3n2)CC1 | 
2000 | 6100 | 720 | 8800 | 5600 | 8600 | 5700 | 5200 | 3300 | 3900 | C[C@H](Nc1nc(N[C@H]2CC[C@H](N)CC2)nc2c1ncn2C1CCCC1)c1ccccc1 | 6600
226 | 1000 | 50 | 2000 | 1600 | 2100 | 1200 | 1000 | 600 | 1400 | N[C@H]1CC[C@H](Nc2nc(NCc3cccc(I)c3)c3ncn(C4CCCC4)c3n2)CC1 | 1000
70 | 1600 | 24 | 780 | 1300 | 3300 | 2000 | 1700 | 1300 | 600 | N[C@H]1CC[C@H](Nc2nc(NCC3CC3)c3ncn(C4CCCC4)c3n2)CC1 | 1400
